Laboratory results taken from PMC9290614 (The Journal of Dermatology, 2021).
Where “and” joins values, the source holds several entries; their conditions need not be identical. Equal entries are not always repeated. Where two headings read alike, the source gives them in different places.

What was measured:
[1] = type: in vivo, human; conditions: for Cmin (predose trough): geometric mean (CV% geometric mean); for AUC / AUC(0-t) / Cmax / Vd/F / half-life / Tmax: human, plasma, oral; for Tmax: median (minimum, maximum)
Population PK = type: in vivo, human; conditions: for AUC: human, plasma, oral, Median week 16 apremilast exposure (AUCτ,ss) derived from the PPK model, all subjects
Method in brief: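 Pooled plasma levels came from healthy or patient subjects: single oral 20–50 mg or multiple 30/50 mg b.i.d. in phase 1, plus phase 2b/3 psoriasis studies, including Japanese sparse/intensive samples at weeks 8–24. After below-LOQ exclusion, 5704 samples remained. Base model: CL/F, first-order Ka, absorption lag, Vc/F, mixed residual error. Tested covariates included age, sex, race, bodyweight and smoking.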

[2] = system: subjects with moderate to severe psoriasis; assay: Exposure-response; type: in vivo, human; conditions: for Predicted probability of achieving sPGA response (0 or 1) at week 16: non-Japanese, placebo 5.0%; for Predicted probability of achieving PASI-75 response at week 16: placebo 6.1%; for Predicted probability of achieving PASI-50 response at week 16: placebo 20.0%; for sPGA Probability: at race-specific median AUCτ,ss; for Predicted probability of sPGA response (0 or 1): typical model-derived exposure, Japanese subjects, placebo 14.1%
[3] = system: subjects with moderate to severe psoriasis; conditions: cited from earlier work
[4] = predominantly Caucasian healthy subjects, mean [SD]; cited from earlier work
CYP3A4 = conditions: multiple p.o. doses of rifampicin (strong CYP3A4 induction); cited from earlier work
[5] = system: plasma IL-17A, IL-17F, and IL-22; conditions: 30 mg b.i.d., PSOR-009 (ESTEEM 2) and PSOR-011 PD subsets; cited from earlier work
[6] = 10 mg b.i.d., median exposure 1065.4 ng·h/mL
[7] = 20 mg b.i.d., median exposure 2030.6 ng·h/mL
[8] = 30 mg b.i.d., median exposure 3169.2 ng·h/mL
[9] = PSOR-008/ESTEEM 1, 30 mg b.i.d.
[10] = PSOR-011, Japanese subjects, 30 mg b.i.d.

SMILES: CCOc1cc([C@@H](CS(C)(=O)=O)N2C(=O)c3cccc(NC(C)=O)c3C2=O)ccc1OC [apremilast]
- Cmin (predose trough) ([1]; Japanese subjects, 20 mg b.i.d., week 20, n = 21): 91 ng/mL and 90.8 (50.1) ng/mL
- Cmin (predose trough) ([1]; Japanese subjects, 30 mg b.i.d., week 20, n = 20): 104 ng/mL and 104 (66.6) ng/mL
- Increase of mean AUCτ and Cmax with increase in dose ([1]; Japanese subjects, dose from 20 to 30 mg b.i.d.): ~ 1.2 times
- AUC ([1]; 20 mg): 1960 ng·h/mL
- AUC(0-t) ([1]; 20 mg): 1600 ng·h/mL
- Cmax ([1]; 20 mg): 304 ng/mL
- Vd/F ([1]; 20 mg): 68 L
- half-life ([1]; 20 mg): 4.31 h
- Tmax ([1]; 20 mg, Japanese subjects, 20 mg b.i.d., week 20, n = 21): ~2 h
- AUC ([1]; 30 mg): 2400 ng·h/mL
- AUC(0-t) ([1]; 30 mg): 1970 ng·h/mL
- Cmax ([1]; 30 mg): 374 ng/mL
- Vd/F ([1]; 30 mg): 83.1 L
- half-life ([1]; 30 mg): 4.06 h
- Tmax ([1]; 30 mg, Japanese subjects, 30 mg b.i.d., week 20, n = 20): ~2 h
- Clearance faster than in a typical 45-year-old (Population PK): 14%
- Clearance slower than in a 45-year-old (Population PK; 80-year-old): 8%
- Vc/F greater than in a typical 82-kg individual (Population PK; 102-kg individual): approximately 14%
- CL/F, typical value (RSE %) (Population PK; final PPK model): 9.25 (3.4) L/h
- Clearance faster in Japanese versus non-Japanese individuals (Population PK; final PPK model): approximately 17%
- Ka, first-order rate of absorption, typical value (RSE %) (Population PK; final PPK model): 1.83 (11.7) h^−1
- Lag time of absorption, typical value (RSE %) (Population PK; final PPK model): 0.290 (11.7) h
- Reduction of CL/F in subjects with psoriasis compared with healthy subjects (Population PK; final PPK model): approximately 17%
- Vc/F, typical value (RSE %) (Population PK; final PPK model): 115 (2.2) L
- AUC (Population PK; 20 mg, 20 mg b.i.d.): 2030 ng·h/mL
- AUC (Population PK; 30 mg, 30 mg b.i.d.): 3170 ng·h/mL
- Predicted probability of achieving sPGA response (0 or 1) at week 16 [2, 6]: 16.2%
- Predicted probability of achieving PASI-75 response at week 16 [2, 6]: 19.0%
- Predicted probability of achieving PASI-50 response at week 16 [2, 6]: 43.8%
- sPGA Probability ([2]; 20 mg BID, Caucasian): 23.2%
- sPGA Probability ([2]; 20 mg BID, Japanese): 32.9%
- Predicted probability of achieving sPGA response (0 or 1) at week 16 [2, 7]: 22.7%
- Predicted probability of achieving PASI-75 response at week 16 [2, 7]: 28.6%
- Predicted probability of achieving PASI-50 response at week 16 [2, 7]: 55.3%
- Predicted probability of sPGA response (0 or 1) ([2]; 20 mg b.i.d.): 33.8%
- sPGA Probability ([2]; 30 mg BID, Caucasian): 27.5%
- sPGA Probability ([2]; 30 mg BID, Japanese): 36.3%
- Predicted probability of achieving sPGA response (0 or 1) at week 16 [2, 8]: 27.3%
- Predicted probability of achieving PASI-75 response at week 16 [2, 8]: 36.5%
- Predicted probability of achieving PASI-50 response at week 16 [2, 8]: 62.8%
- Predicted probability of sPGA response (0 or 1) ([2]; 30 mg b.i.d.): 37.5%
- Rate of PASI-75 response at week 16 ([3]; PSOR-005, 30 mg b.i.d.): 40.9%
- Rate of sPGA response (0 or 1) at week 16 ([3]; PSOR-005, 30 mg b.i.d.): 33.0%
- Treatment effect (difference in proportions between apremilast 30 mg b.i.d. and placebo), PASI-75 ([3]; PSOR-005): 35.2%
- Treatment effect (difference in proportions between apremilast 30 mg b.i.d. and placebo), sPGA response ([3]; PSOR-005): 21.1%
- Rate of PASI-75 response at week 16 [3, 9]: 33.1%
- Rate of sPGA response (0 or 1) at week 16 [3, 9]: 21.7%
- Treatment effect (difference in proportions between apremilast 30 mg b.i.d. and placebo), PASI-75 ([3]; PSOR-008/ESTEEM 1): 27.8%
- Treatment effect (difference in proportions between apremilast 30 mg b.i.d. and placebo), sPGA response ([3]; PSOR-008/ESTEEM 1): 17.8%
- Rate of PASI-75 response at week 16 [3, 10]: 28.2%
- Rate of sPGA response (0 or 1) at week 16 [3, 10]: 29.6%
- Treatment effect (difference in proportions between apremilast 30 mg b.i.d. and placebo), PASI-75 ([3]; PSOR-011): 21.1%
- Treatment effect (difference in proportions between apremilast 30 mg b.i.d. and placebo), sPGA response ([3]; PSOR-011): 20.8%
- AUC0-∞ [4]: 3270 [1081] ng·h/mL
- Cmax [4]: 298 [81.4] ng/mL
- Decrease in apremilast exposure (CYP3A4): ~72%
- Increase in apremilast clearance (CYP3A4): 3.6 times
- Effect on plasma IL-17A, IL-17F, and IL-22 [5]: significantly reduced
